The source of these data is article PMC2289302 (The Journal of Cell Biology, 1992).

As usually defined, the IC50 is the point on the concentration scale where inhibition reaches its midpoint. Read a high IC50 as a need for much substance.

For one experiment, the system named is A375 melanoma cells. The class given is cell-based, human. The conditions noted are these: 5 ug/ml peptide, no activation, Figs. 2 and 3. In outline: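 Surfaces coated at 5 ug/ml with plasma fibronectin or with synthetic peptides, each carrying an NH2-terminal cysteine on a gly-gly-gly tail and conjugated to SMCC-derivatized RSA. Human melanoma A375 cells were left to adhere for 1 h. Nonadherent cells were washed off. Adherent monolayers were photographed under phase contrast on an inverted microscope to judge adhesion and spreading.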

The target in experiment [1] is LDV peptide-RSA conjugate (human). Nature of the experiment: cell adhesion assay.
Another experiment has as its target alpha 4 beta 1 integrin (human (endogenous in Jurkat, Ramos, …, UniProt P13612;P05556)). As to the kind of experiment: cell adhesion assay.

With rsa-EILDVPST, the “adhesion of A375 melanoma cells to coated surface, in words” value in the experiment with A375 melanoma cells is given as “able to support the adhesion”.

On to “alpha 4 beta 1 integrin (from UniProt P13612;P05556) (receptor)”, for which the molar concentration of peptide conjugate required for 50% adhesion in experiment [1] was more than 2000.

In the case of DELPQLVTLPHPN [A13 peptide], the IC50 in the experiment with alpha 4 beta 1 integrin was more than 1000 µM.

LHGPEILDVPST [B12 peptide] gave an IC50 in the experiment with alpha 4 beta 1 integrin of 400 µM.

Consider GPEILDVPST [GPEILDVPST peptide], for which the IC50 in the experiment with alpha 4 beta 1 integrin is 450 µM.

In the experiment with alpha 4 beta 1 integrin, EILDV [EILDV peptide] had a concentration for half-maximal inhibition (IC50) of 660 µM.
